Hits are enriched below; roughly 3.1% of the tested compounds scored in any of these assays.
GalR3 antag – GalR3 antagonists in HEK293 cells, primary screen, cell-based, fluorescence readout | HEK293 GalR3-CNG cAMP membrane potential fluorescence; galR3 body fused to GalR1 C-terminus | inhibition, % at 3 µM | 360,000 compounds, 0.44% hits;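 active means inhibition above the screen-wide average plus 3 SD, cut at about 13% in these data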;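 further: forskolin and galanin both at EC90 stimulate the cells; cAMP rise reported by CNG channel membrane potential dye signal; 0% = forskolin plus galanin with DMSO and 100% = forskolin alone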
GPR7 antagonist – GPR7 receptor antagonists, primary screen, cell-based, fluorescence, single concentration; Neuropeptides B/W receptor type 1 (Homo sapiens), P48145; 290,000 compounds, 1.1% hits; AID 1861, 2009; inhibition, % at 4.4 µM; GPR7-expressing cells, fluorescence antagonist assay; in the data active means inhibition above about 16%, passing the limit was not always enough;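 further: cells stimulated with the agonist NPW; 0% = agonist with vehicle and 100% = vehicle without agonist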
OX1R antag-1 – antagonists of human orexin 1 receptor (OX1R); OX1R-expressing cells, FRET antagonist read-out; 330,000 compounds, 1.8% hits; AID 485270, 2010; Orexin/Hypocretin receptor type 1 (Homo sapiens), O43613; inhibition, % at 6.6 µM; in the data active means inhibition mostly above about 38%, no sharp cut-off; inactive means mostly below about 40%;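 further: 0% = agonist challenge alone and 100% = reference antagonist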
Target sequence (O43613 whole entry, looked up): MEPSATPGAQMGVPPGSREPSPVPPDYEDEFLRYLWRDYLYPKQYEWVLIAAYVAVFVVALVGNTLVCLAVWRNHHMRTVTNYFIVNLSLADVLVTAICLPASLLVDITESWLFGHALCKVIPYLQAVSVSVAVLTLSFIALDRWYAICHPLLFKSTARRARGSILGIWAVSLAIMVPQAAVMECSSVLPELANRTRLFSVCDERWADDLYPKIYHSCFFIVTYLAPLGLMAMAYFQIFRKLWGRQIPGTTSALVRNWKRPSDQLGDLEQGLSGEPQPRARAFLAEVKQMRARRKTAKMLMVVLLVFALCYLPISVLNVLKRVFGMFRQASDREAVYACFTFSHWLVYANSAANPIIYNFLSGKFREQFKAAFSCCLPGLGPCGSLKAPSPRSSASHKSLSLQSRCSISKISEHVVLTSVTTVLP
CHO parental Ca – ATP-evoked calcium signal inhibitors, parental CHO, primary screen, counter-screen for OX1R antagonist project, cell-based, fluorescence, Fluo-8 calcium dye; parental CHO-K1, ATP-induced calcium, Fluo-8 fluorescence; inhibition, % at 5.6 µM; 330,000 compounds, 0.63% hits; AID 463079, 2010;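 active means inhibition above that plate's mean sample inhibition plus 3 SD, cut at about 26% in these data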;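 further: 0% = ATP-challenged DMSO wells and 100% = DMSO wells without ATP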
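Test system: parental CHO cells; detection: calcium-sensitive Fluo-8 fluorescence; evaluation: percent inhibition of calcium signal; also added: ATP as calcium-mobilizing challenge; repeats: one well per compound; control set: ATP-challenged DMSO wells low, unchallenged DMSO wells high; compound: single nominal dose of 5.6 µM per compound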
OX1R antag-2 – OX1R (HCRTR1) antagonists, primary screen, fluorescence, CHO/OX1R cells, Fluo-8 calcium, orexin A; Fluo-8 calcium fluorescence; inhibition, % at 5 µM; Orexin/Hypocretin receptor type 1 (Homo sapiens), O43613; 330,000 compounds, 0.43% hits;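 active means inhibition above its plate's threshold, mean inhibition of all tested compounds on the plate plus 3 SD, cut at about 37% in these data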;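 further: 0% = orexin A challenge wells and 100% = SB-334867-A antagonist wells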
The depositor's hits bear a star; / = not tested or not shown.

SMILES | GalR3 antag | GPR7 antagonist | OX1R antag-1 | CHO parental Ca | OX1R antag-2
Cc1occc1-c1n[nH]c(=S)n1C | 13* | -14 | 13 | 2 | 12
COc1ccccc1NC(=O)c1cc2cc(Br)ccc2cc1O | -10 | 6 | 19 | 45* | 10
Fc1ccc(C2CCCCN2Cc2nc(CC3CC3)no2)cc1 (centres undefined) | -1 | -6 | 5 | -11 | -8
COCCCNc1ccn2nc(-c3ccc(OCc4ccccc4)cc3)cc2n1 | -5 | / | / | / | /
COc1cccc(-c2nc(-c3cccc(C)c3)nc3cc(Cl)ccc23)c1 | -4 | / | / | / | /
CCOC(=O)c1sc(NC(=O)c2ccc(S(=O)(=O)N(C)C)cc2)cc1C | -3 | -2 | 58* | -15 | 6
CCCCCCSc1ccc(-c2nc3ccc(C)cn3c2NCc2ccccc2)cc1OC | 1 | / | 32 | -23 | -55
COC(=O)c1c(-c2ccc(OC)cc2)c2c(c3c4cc(OC)ccc4n(S(=O)(=O)c4ccc(C)cc4)c13)C(=O)N(C)C2 | -6 | / | / | / | /
COc1cccc(CNC(=O)Cc2csc(NC(=O)Nc3ccccc3OC)n2)c1 | -4 | / | 42* | -14 | -20
CN1CCN(S(=O)(=O)c2ccc(NC(=O)c3ccc(Br)s3)cc2)CC1 | 2 | 18* | -1 | -11 | -10
Cn1ncc([N+](=O)[O-])c1C(=O)N/N=C/c1cccc([N+](=O)[O-])c1 | -3 | -9 | 54* | -4 | -9
COc1ccc(C(=O)c2[nH]c(N)c(C(=O)c3c[nH]c4ccccc34)c2-c2ccc(OC)cc2)cc1 | -4 | / | / | / | /
COc1ccc(NC(=O)N(C)C[C@@H]2OCCCC[C@@H](C)Oc3ccc(NS(C)(=O)=O)cc3C(=O)N([C@H](C)CO)C[C@@H]2C)cc1 | -3 | / | / | / | /
CN(CCC#N)C(=O)c1ccc(CNS(=O)(=O)c2ccc(F)cc2)cc1 | -2 | 16* | 17 | 1 | -7
COc1cccc(CNC(=O)CN(c2cc(C)cc(C)c2)S(=O)(=O)c2c(C)noc2C)c1 | 5 | -19 | 46* | -25 | -18
C=CCc1ccc(OCCCNC2CCCC2)c(OC)c1 | 3 | / | 11 | -9 | -23
COc1ccc([C@H]2CC(=O)C=C(c3cccc(C(C)C)c3)C2)cc1OC | -12 | / | 6 | 24 | 48*
O=P1(O)CC2=C(CC=CC2)C1 | -5 | / | / | / | /
COc1ccc(CCn2nnc3ccccc3c2=O)cc1OC | 6 | / | / | / | /
c1cncc(-c2csc(-c3cccnc3)n2)c1 | -8 | 1 | 9 | 1 | -1
COc1cccc(CNc2ccc(S(=O)(=O)Nc3nccs3)cc2)c1O | -5 | 17* | 4 | -6 | -10
Cc1nn(CC(=O)Nc2nnc(CC(=O)N3CCCC3)s2)c(=O)c2ccccc12 | -2 | 18* | 8 | -10 | -16
O=C(NC1CCCCC1)c1csnn1 | -5 | / | / | / | /
CSc1ccccc1C(=O)C1CCCN(C(=O)c2cccc(Cn3cccn3)c2)C1 (centres undefined) | -6 | / | / | / | /
O=C1c2ccccc2-c2onc3ccc(NCCCn4ccnc4)c1c23 | / | -6 | 46* | 40* | 57*
SMILES | GalR3 antag | GPR7 antagonist | OX1R antag-1 | CHO parental Ca | OX1R antag-2
O=C(NC1=NCCS1)c1ccc(Cl)cc1 | -7 | 10 | 15 | 2 | 2
Cc1ccc(CNC(=O)CSc2ccc(-c3cccs3)nn2)cc1 | -1 | -10 | 51* | -22 | 0
O=C1c2ccccc2C(c2nnnn2Cc2ccccc2)N1Cc1ccc2c(c1)OCO2 (centres undefined) | 1 | / | / | / | /
CCC(=O)N1CCCC(C(=O)Nc2ccc3cn[nH]c3c2)CC1 (centres undefined) | -6 | / | / | / | /
CCCCC1O[C@@H](C)[C@@H]2CN3CCc4c([nH]c5ccccc45)[C@@H]3C[C@@H]2N1C (some centres undefined) | -8 | / | / | / | /
COC(=O)c1cc2c(c3c4cc(F)ccc4n(S(=O)(=O)c4cccc(C)c4)c13)C(=O)N(c1ccc(OC)cc1)C2 | -5 | / | / | / | /
Cn1ccc(NC(=O)c2ccc([N+](=O)[O-])cc2)n1 | -8 | / | 29* | -14 | -10

Screening results (PubChem)
